Converted amounts (≈) assume the structure as drawn. The source made the active and inactive calls. The rule behind the calls is not given here.
How the values were obtained:
[1] = system: Staphylococcus aureus; experiment: Antibacterial activity against vancomycin-intermediate resistant Staphylococcus aureus Mu50 ATCC 700699 assessed as bacterial growth inhibition by measuring fold increase in MIC between 5 to 7 passages by broth dilution method; format: functional
[2] = system: Enterobacter cloacae; experiment: Antibacterial activity against Enterobacter cloacae ATCC 23355 assessed as zone of inhibition by disc diffusion method; format: functional
[3] = system: Acinetobacter baumannii; experiment: Antibacterial activity against multidrug-resistant Acinetobacter baumannii BAA 1605 assessed as zone of inhibition by disc diffusion method; format: functional
[4] = system: Enterococcus faecium; experiment: Antibacterial activity against vancomycin-resistant Enterococcus faecium ATCC 700221 assessed as zone of inhibition by disc diffusion method; format: functional
[5] = system: Staphylococcus aureus; experiment: Antibacterial activity against community acquired methicillin-resistant Staphylococcus aureus BAA 1747 assessed as zone of inhibition by disc diffusion method; format: functional
[6] = system: Staphylococcus aureus; experiment: Antibacterial activity against heterogeneous vancomycin-intermediate resistant Staphylococcus aureus Mu3 ATCC 700698 assessed as zone of inhibition by disc diffusion method; format: functional
[7] = system: Staphylococcus epidermidis; experiment: Antibacterial activity against Staphylococcus epidermidis ATCC 14990 assessed as zone of inhibition by disc diffusion method; format: functional
[8] = system: Pseudomonas aeruginosa; experiment: Antibacterial activity against Pseudomonas aeruginosa ATCC 15422 assessed as zone of inhibition by disc diffusion method; format: functional
[9] = system: Staphylococcus aureus; experiment: Antibacterial activity against methicillin-susceptible Staphylococcus aureus ATCC 25923 assessed as bacterial growth inhibition incubated for 20 hrs by broth dilution method; format: functional
Procedure, shortened: (§1)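 Broth microdilution: 0.5 McFarland suspension from an overnight culture, diluted 1:100 in cation-adjusted Mueller Hinton broth (CAMHB), given serial dilutions of test agent for 20 h at 37 °C. MIC is the lowest concentration with no visible growth.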

[10] = system: Staphylococcus aureus; experiment: Bactericidal activity against methicillin-susceptible Staphylococcus aureus ATCC 25923 assessed as bacterial killing incubated for over night; format: functional
Procedure, shortened: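 5 μL from each well was spotted on agar and incubated overnight. MBC was taken as the lowest concentration with no visible growth.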

[11] = system: Staphylococcus aureus; experiment: Ratio of MBC to MIC against methicillin-susceptible Staphylococcus aureus ATCC 25923; format: functional
Procedure, shortened: (§2)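 For MBC, 5 μL from each well was spotted on agar and incubated overnight; MBC is the lowest concentration with no visible growth. Ratio taken as MBC over MIC.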

[12] = system: Staphylococcus aureus; experiment: Bactericidal activity against methicillin-resistant Staphylococcus aureus ATCC 43300 assessed as bacterial killing incubated for over night; format: functional; procedure, shortened: as §2
[13] = system: Staphylococcus aureus; experiment: Antibacterial activity against linezolid-resistant Staphylococcus aureus assessed as bacterial growth inhibition incubated for 20 hrs by broth dilution method; format: functional; procedure, shortened: as §1
[14] = system: Staphylococcus aureus; experiment: Ratio of MBC to MIC against heterogeneous vancomycin-intermediate Staphylococcus aureus Mu3 ATCC 700698; format: functional; procedure, shortened: as §2
[15] = system: Staphylococcus aureus; experiment: Antibacterial activity against vancomycin-intermediate resistant Staphylococcus aureus Mu50 ATCC 700699 assessed as bacterial growth inhibition incubated for 20 hrs by broth dilution method; format: functional; procedure, shortened: as §1
[16] = system: Staphylococcus aureus; experiment: Antibacterial activity against vancomycin-resistant Staphylococcus aureus HIP11714 assessed as inhibition of bacterial growth incubated for 20 hrs by broth microdilution method; format: functional; settings: HIP11714, 20 h; procedure, shortened: as §1
[17] = system: Staphylococcus aureus; experiment: Antibacterial activity against vancomycin-intermediate Staphylococcus aureus clinical isolate 12 assessed as bacterial growth inhibition after 20 hrs by broth microdilution assay; format: functional; procedure, shortened: as §1
[18] = system: Staphylococcus aureus; experiment: Antibacterial activity against vancomycin-resistant Staphylococcus aureus clinical isolate 10 assessed as bacterial growth inhibition after 20 hrs by broth microdilution assay; format: functional; procedure, shortened: as §1
[19] = system: Staphylococcus aureus; experiment: Antibacterial activity against vancomycin-resistant Staphylococcus aureus HIP11714 assessed as inhibition of bacterial growth measured between 2 and 4 passages at 0.5 times of MIC incubated for 20 hrs by resistant development assay; format: functional, organism-based
[20] = system: Staphylococcus aureus; experiment: Antibacterial activity against methicillin-susceptible Staphylococcus aureus ATCC 25923 in presence of glutathione; format: functional
Procedure, shortened: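 Broth microdilution MIC: a 0.5 McFarland suspension from overnight culture was diluted 1:100 in cation-adjusted Mueller Hinton broth supplemented with glutathione 100 μM. It was exposed to serial dilutions for 20 h at 37 °C. MIC was taken as the lowest concentration with no visible growth.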

[21] = system: Staphylococcus aureus; experiment: Antibacterial activity against methicillin-susceptible Staphylococcus aureus ATCC 25923 in presence of 0.05% v/v albumin; format: functional
[22] = system: MDA-MB-231; experiment: Cytotoxicity against human MDA-MB-231 cells assessed as reduction in cell viability after 72 hrs by MTT assay; format: cell-based; settings: MDA-MB-231, 72 h
Procedure, shortened: (§3)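 MTT viability: MDA-MB-231 and HepG2 cells (kept in DMEM with 10% FBS) were seeded at 5000/well and allowed to adhere overnight. They were exposed to 0.001–100 μM for 72 h, then given MTT 1 mg/mL in PBS pH 7.4 for 2 h. Formazan was dissolved in DMSO and A570 read. IC50 was taken from dose-response curves.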

[23] = system: HepG2; experiment: Cytotoxicity against human HepG2 cells assessed as reduction in cell viability after 72 hrs by MTT assay; format: cell-based; settings: HepG2, 72 h; procedure, shortened: as §3
[24] = system: Staphylococcus aureus; experiment: Antibacterial activity against methicillin-susceptible Staphylococcus aureus ATCC 25923 assessed as inhibition of bacterial growth at 1 to 2 times of MIC after 20 hrs; format: functional, organism-based
[25] = system: Staphylococcus aureus; experiment: Antibacterial activity against methicillin-susceptible Staphylococcus aureus ATCC 25923 assessed as delayed bacterial proliferation at 0.25 times of MIC for 10 hrs; format: functional, organism-based
[26] = system: Staphylococcus aureus; experiment: Bacteriostatic activity against methicillin-susceptible Staphylococcus aureus ATCC 25923 assessed as reduction in glucose metabolism measured at 0.5 hr interval for 15 hrs by phenol red based microplate reader assay; format: functional, organism-based
Procedure, shortened: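 Glucose acidification: an OD600 1.0 suspension of S. aureus […] in HBSS was mixed with phenol red (70 μM stock) and test agent added from a 2 mM stock. Controls were DMSO vehicle and water. OD560 was read every 0.5 h for 15 h at 37 °C.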

[27] = system: Staphylococcus aureus; experiment: Disruption of membrane potential in Staphylococcus aureus after 15 to 30 mins by DiOC2(3) probe based flow cytometric anlaysis; format: functional, organism-based; settings: time 15-30 min
Procedure, shortened: (§4)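 An overnight S. aureus culture was diluted 1:100 in LB, shaken 2 h at 37 °C, then diluted to a final 1:200. Cells were treated with 3–30 μM, DMSO 2% vehicle or CCCP at 37 °C with shaking. At 15 and 30 min, samples were stained 20 min with DiOC2(3). Flow cytometry used ex 488 nm, green 530/30 and red 585/42, reported as red/green ratio (mean ± SEM).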

[28] = system: Staphylococcus aureus; experiment: Disruption of membrane potential in Staphylococcus aureus at 3 to 30 uM by DiOC2(3) probe based flow cytometric analysis; format: functional, organism-based; settings: dose 3-30 µM, TDE = time-dependent effect; procedure, shortened: as §4
[29] = system: Staphylococcus aureus; experiment: Induction of intracellular oxidant species generation in Staphylococcus aureus ATCC 25923 by DCFH-DA dye based fluorescence assay; format: functional, organism-based
Procedure, shortened: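 OD600 1.5 suspension of S. aureus […] in HBSS given agent (from 2 or 10 mM stock), DMSO or water, then DCFH diacetate from a 100 μM stock in DMSO. Intracellular oxidation read by fluorescence (ex 485, em 535 nm).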

Question: How did the “fold change (FC)” value [1] turn out when `CCCCCCCCSSc1ccccn1` was run?
Answer: The value was over 2.

Question: And the “diameter of the inhibition zone (DIZ)” value [2]?
Answer: The value was 0 mm.

Question: And the “diameter of the inhibition zone (DIZ)” value [3]?
Answer: Its value is 0 mm.

Question: What about the “diameter of the inhibition zone (DIZ)” value [4] of the same compound?
Answer: The value was 12 mm.

Question: What about the “diameter of the inhibition zone (DIZ)” value [5] of the same compound?
Answer: Its value is 30 mm.

Question: What about the “diameter of the inhibition zone (DIZ)” value [6] of the same compound?
Answer: The value was 37 mm.

Question: And the “diameter of the inhibition zone (DIZ)” value [7]?
Answer: The value was 46 mm.

Question: What about the “diameter of the inhibition zone (DIZ)” value [8] of the same compound?
Answer: Its value is 0 mm.

Question: What about the MIC [9] of the same compound?
Answer: Its MIC is 12.5 µM (≈ 3.19 µg/mL).

Question: And the MBC [10]?
Answer: The MBC was over 50 µM.

Question: What about the Ratio [11] of the same compound?
Answer: The Ratio was over 4.

Question: What about the MBC [12] of the same compound?
Answer: Its MBC is over 50 µM.

Question: What about the MIC [13] of the same compound?
Answer: The MIC was 25 µM (≈ 6.39 µg/mL).

Question: And the Ratio [14]?
Answer: The Ratio was over 4.

Question: And the MIC [15]?
Answer: The MIC was 3.13 µM (≈ 0.8 µg/mL).

Question: And the MIC [16]?
Answer: The MIC was 6.25 µM (≈ 1.6 µg/mL).

Question: What about the MIC50 [17] of the same compound?
Answer: The MIC50 was 12.5 µM (≈ 3.19 µg/mL).

Question: What about the MIC90 [17] of the same compound?
Answer: The MIC90 was 12.5 µM (≈ 3.19 µg/mL).

Question: What about the MIC50 [18] of the same compound?
Answer: Its MIC50 is 6.25 µM (≈ 1.6 µg/mL).

Question: What about the MIC90 [18] of the same compound?
Answer: Its MIC90 is 12.5 µM (≈ 3.19 µg/mL).

Question: What about the Activity [19] of the same compound?
Answer: Its Activity is “Active”.

Question: And the MIC [20]?
Answer: The MIC was 50 µM.

Question: What about the MIC [21] of the same compound?
Answer: Its MIC is 12.5 µM.

Question: What about the IC50 [22] of the same compound?
Answer: Its IC50 is 74.9 µM.

Question: And the IC50 [23]?
Answer: Its IC50 is at least 100 µM.

Question: And the Activity [24]?
Answer: Its Activity is “Active”.

Question: What about the Activity [25] of the same compound?
Answer: Its Activity is “Active”.

Question: And the Activity [26]?
Answer: Its Activity is “Active”.

Question: What about the Activity [27] of the same compound?
Answer: The Activity was “Dose-dependent effect”.

Question: And the Activity [28]?
Answer: Its Activity is “Tde”.

Question: What about the Activity [29] of the same compound?
Answer: The Activity was “Active”.

Reference: ChEMBL document CHEMBL4715813, “Allicin-inspired pyridyl disulfides as antimicrobial agents for multidrug-resistant Staphylococcus aureus” (Eur J Med Chem, 2018)
